Experimental data from ChEMBL document CHEMBL1124035, “1-Amino-substituted 4-methyl-5H-pyrido[4,3-b]indoles (gamma-carbolines) as tricyclic analogues of ellipticines: a new class of antineoplastic agents” (1988).

Assays:
[1] = tested on: Mus musculus; assay: Median survival day of B16 melanoma infected mice, when a dose of 2.5 mg/kg administered intraperitoneally; assay type: functional; conditions: route intraperitoneal
Method in brief: (§1)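 B16 melanoma in hybrid BD F1 mice. At D0 each mouse was inoculated ip with 0.5 mL of homogenate made from 1 g of tumour in 10 mL of physiological serum. Compounds were given ip daily at the stated doses for 9 days (D1-9), with cis-platinum 0.5 mg/kg under the same schedule as positive control.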

[2] = tested on: Mus musculus; assay: […] in C38 adenocarcinoma cell line when a dose of 50 mg/kg administered intravenously in mice; assay type: functional, MC-38; conditions: route intravenous
Method in brief: (§2)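 C38 colon adenocarcinoma in hybrid BD F1 mice, 10 per test. A standard 3-mm³ tumour fragment was implanted sc. Drugs were given iv at the stated doses on D1 or on D2 + D9, following the Geran et al. NCI protocol.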

[3] = tested on: Mus musculus; assay: Median tumoral volume in C38 adenocarcinoma model when a dose of 50 mg/kg administered intravenously on D1 to mice; assay type: functional; conditions: route intravenous
Method in brief: (§3)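 Geran protocol in hybrid BDF1 mice, 10 per test, implanted sc with a standard 3-mm³ fragment of C38 colon adenocarcinoma. Drug was given iv at the stated doses on D1, or on D2 + D9, and tumor growth was followed.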

[4] = tested on: Mus musculus; assay: Median survival day in P388 cell line when a dose of 20 mg/kg administered intraperitoneally to mice; assay type: functional; conditions: route intraperitoneal
Method in brief: (§4)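 P388 leukaemia in CDF1 hybrid mice, 10 per group. At D0, 10^6 viable cells were inoculated ip, followed by a single ip dose of drug in distilled water on D1. Weight change, median survival day, T/C (treated/control median survival × 100) and survivors at D30 were recorded. Controls were 20 mice.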

[5] = tested on: Mus musculus; assay: Median survival day in P388 cell line when a dose of 50 mg/kg administered intravenously to mice; assay type: functional; conditions: route intravenous
Method in brief: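 P388 leukaemia in CDF1 hybrid mice, 10 per group. At D0, 10^6 viable cells were inoculated ip, followed by a single iv dose on D1. Weight change, median survival day, T/C (treated/control median survival × 100) and survivors at D30 were recorded.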

[6] = tested on: Mus musculus; assay: Antitumor activity against L1210 cells at a dose of 20 mg/kg administered intravenously to mice; assay type: functional; conditions: route intravenous
Method in brief: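 P388 (10^6 cells) or L1210 (10^5 cells) leukemia was inoculated ip in mice at D0, followed by a single iv drug treatment on D1. Weight change was recorded. T/C % = median survival day of treated / controls × 100; survivors noted at D30; 10-15 mice per group.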

[7] = tested on: Mus musculus; assay: Weight change in g when a dose of 5 mg/kg administered intraperitoneally to B16 melanoma infected mice; assay type: functional; conditions: route intraperitoneal
Method in brief: (§5)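 Hybrid BDF1 mice were inoculated ip at D0 with 0.5 mL of B16 melanoma homogenate (1 g tumor in 10 mL physiological serum). Drug was given ip daily on days 1-9, with cis-platinum 0.5 mg/kg as positive control on the same schedule.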

[8] = tested on: Mus musculus; assay: Survivors at day 60 when a dose of 1.25 mg/kg to B16 melanoma infected when tested in 10 mice; assay type: functional
[9] = tested on: Mus musculus; assay: Survivors at day 60 when a dose of 5 mg/kg to B16 melanoma infected when tested in 10 mice; assay type: functional
[10] = tested on: Mus musculus; assay: Survivors at day 60 when a dose of 10 mg/kg to B16 melanoma infected when tested in 10 mice; assay type: functional
[11] = tested on: Mus musculus; assay: Weight change in g at a dose of 50 mg/kg intravenous administration to P388 leukemia model; assay type: functional
Method in brief: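 Mice (10 per group) were inoculated ip at D0 with 10^6 P388 leukemia cells and given a single iv dose at D1. Read-outs were weight change (g), median survival day, T/C % versus controls and survivors at D30.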

[12] = tested on: Mus musculus; assay: Median survival day in B16 melanoma cell line when a dose of 10 mg/kg administered intraperitoneally to mice; assay type: functional; conditions: route intraperitoneal; method in brief: as §1
[13] = tested on: Mus musculus; assay: Median survival day in B16 melanoma cell line when a dose of 30 mg/kg administered intraperitoneally to mice; assay type: functional; conditions: route intraperitoneal; method in brief: as §1
[14] = tested on: Mus musculus; assay: Median survival day in B16 melanoma cell line when a dose of 5 mg/kg administered intraperitoneally to mice; assay type: functional; conditions: route intraperitoneal; method in brief: as §1
[15] = tested on: Mus musculus; assay: Median survival day in P388 leukemia model when a dose of 80 mg/kg administered intraperitoneally; assay type: functional; conditions: route intraperitoneal; method in brief: as §4
[16] = tested on: Mus musculus; assay: Antitumor activity against P388 cells at a dose of 80 mg/kg administered intraperitoneally P388 Leukemia model; assay type: functional; conditions: route intraperitoneal
Method in brief: (§6)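 Mice were inoculated ip with 10^6 P388 leukemia cells at D0, then given a single ip drug dose on D1. Weight change was recorded. T/C % = median survival day of treated / controls × 100; survivors counted at D30; 10 mice per dose group, 20 controls.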

[17] = tested on: Mus musculus; assay: Antitumor activity against P388 cells at a dose of 10 mg/kg administered intraperitoneally P388 Leukemia model; assay type: functional; conditions: route intraperitoneal; method in brief: as §6
[18] = tested on: Mus musculus; assay: Antitumor activity against P388 cells at a dose of 20 mg/kg administered intraperitoneally P388 Leukemia model; assay type: functional; conditions: route intraperitoneal; method in brief: as §6
[19] = tested on: Mus musculus; assay: Weight change in g when a dose of 5 mg/kg administered intraperitoneally in B-16 melanoma infected mice; assay type: functional; conditions: route intraperitoneal; method in brief: as §5
[20] = tested on: Mus musculus; assay: Weight change in g when a dose of 2.5 mg/kg administered intraperitoneally in B-16 melanoma infected mice; assay type: functional; conditions: route intraperitoneal; method in brief: as §5
[21] = tested on: Mus musculus; assay: Weight change in g when a dose of 20 mg/kg administered intraperitoneally in B-16 melanoma infected mice; assay type: functional; conditions: route intraperitoneal; method in brief: as §5
[22] = tested on: Mus musculus; assay: Survivors at day 30 when a dose of 40 mg/kg to P388 leukemia model; 0/10; assay type: functional
[23] = tested on: Mus musculus; assay: Survivors at day 60 when a dose of 20 mg/kg to B16 melanoma infected mice; 5/10; assay type: functional
[24] = tested on: Mus musculus; assay: Survivors at day 60 when a dose of 5 mg/kg to B16 melanoma infected mice; 0/10; assay type: functional
[25] = tested on: Mus musculus; assay: Weight change in g when a dose of 80 mg/kg administered intraperitoneally to P388 leukemia model; conditions: route intraperitoneal
[26] = tested on: Mus musculus; assay: Median survival day of B16 melanoma infected mice when a dose of 1.25 mg/kg administered intraperitoneally; assay type: functional; conditions: route intraperitoneal; method in brief: as §1
[27] = tested on: Mus musculus; assay: […] in C38 adenocarcinoma cell line when a dose of 75 mg/kg administered intravenously to mice; assay type: functional, MC-38; conditions: route intravenous; method in brief: as §2
[28] = tested on: Mus musculus; assay: Median tumoral volume of C38 adenocarcinoma model when a dose of 100 mg/kg administered intravenously on D1 to mice; assay type: functional; conditions: route intravenous; method in brief: as §3
[29] = tested on: Mus musculus; assay: Median survival day in P388 cell line when a dose of 40 mg/kg administered intraperitoneally to P388 leukemia model; assay type: functional; conditions: route intraperitoneal; method in brief: as §4
[30] = tested on: Mus musculus; assay: Antitumor activity against P388 cells at a dose of 80 mg/kg administered intraperitoneally to P388 leukemia model; assay type: functional; conditions: dose 40 mg/kg; route intraperitoneal; in the assay text read “40 mg/kg” for “80 mg/kg”; method in brief: as §6
[31] = tested on: Mus musculus; assay: Antitumor activity against P388 cells at a dose of 10 mg/kg administered intraperitoneally to P388 leukemia model; assay type: functional; conditions: route intraperitoneal; method in brief: as §6
[32] = tested on: Mus musculus; assay: Survivors at day D30 when a dose of 40 mg/kg administered intravenously to L1210 leukemia mice model; 0/10; assay type: functional; conditions: route intravenous
[33] = tested on: Mus musculus; assay: Survivors at day 60 when a dose of 10 mg/kg to B16 melanoma infected mice; 0/10
[34] = tested on: Mus musculus; assay: Weight change in g when a dose of 40 mg/kg administered intraperitoneally to P388 leukemia model; conditions: route intraperitoneal

## Cc1cnc(NCCCN(C)C)c2c3cc(O)ccc3n(C)c12
[1]
  Median survival day: 32.6
[2]
  Median tumoral volume: 0 cm*3
[3]
  Median tumoral volume: 2.73 cm*3
[4]
  Median survival day: 18.75
[5]
  Median survival day: 17.75
[6]
  T/C: 157%
[7]
  Weight change: -0.2 g
[8]
  Survivors: 0
[9]
  Survivors: 1
[10]
  Survivors: 0
[11]
  Weight change: 0.5 g

## CCN(CC)CCCNc1[nH]cc(C)c2nc3ccc(O)cc3c1-2
[12]
  Median survival day: 56.25
[13]
  Median survival day: 9
[14]
  Median survival day: 48
[15]
  Median survival day: 2.3
[16]
  T/C: 20%
[17]
  T/C: 129%
[18]
  T/C: 139%
[19]
  Weight change: -0.1 g
[20]
  Weight change: 3.6 g
[21]
  Weight change: -0.8 g
[22]
  Survivors: 0
[23]
  Survivors: 5
[24]
  Survivors: 0
[25]
  Weight change: -1.7 g

## CCN(CC)CCCNc1ncc(C)c2c1c1cc(O)ccc1n2C
[26]
  Median survival day: 32.25
[27]
  Median tumoral volume: 0.97 cm*3
[28]
  Median tumoral volume: 3.24 cm*3
[29]
  Median survival day: 23
[30]
  T/C: 202%
[31]
  T/C: 156%
[32]
  Survivors: 0
[33]
  Survivors: 0
[34]
  Weight change: -5.2 g
